ChEMBL document CHEMBL1147141, “Potent nonpeptide antagonists of the bradykinin B1 receptor: structure-activity relationship studies with novel diaminochroman carboxamides” (J Med Chem, 2007)

Assays:
B1 bradykinin receptor [1] = biological target: T1, B1 bradykinin receptor (Homo sapiens, UniProt P46663); assay: Displacement of [3H]DAK from human bradykinin B1 receptor expressed in CHOD cells; assay type: cell-based
T1 sequence (P46663 whole entry): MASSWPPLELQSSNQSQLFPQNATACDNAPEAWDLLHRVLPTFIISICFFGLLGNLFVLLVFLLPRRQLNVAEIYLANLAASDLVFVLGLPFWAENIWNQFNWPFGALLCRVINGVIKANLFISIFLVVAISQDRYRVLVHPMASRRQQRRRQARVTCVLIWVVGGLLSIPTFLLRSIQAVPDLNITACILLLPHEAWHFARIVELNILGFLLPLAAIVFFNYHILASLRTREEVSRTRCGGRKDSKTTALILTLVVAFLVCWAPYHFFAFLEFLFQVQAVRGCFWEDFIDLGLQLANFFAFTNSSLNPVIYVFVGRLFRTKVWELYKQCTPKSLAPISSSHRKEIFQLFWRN

B1 bradykinin receptor [2] = biological target: T1, B1 bradykinin receptor; assay: Antagonist activity at human bradykinin B1 receptor expressed in CHOD cells assessed as effect on DAK-induced calcium flux; assay type: functional, cell-based
B1 bradykinin receptor [3] = biological target: T2, B1 bradykinin receptor (Oryctolagus cuniculus, UniProt P48748); assay: Antagonist activity at rabbit bradykinin B1 receptor; assay type: functional
T2 sequence (P48748 whole entry): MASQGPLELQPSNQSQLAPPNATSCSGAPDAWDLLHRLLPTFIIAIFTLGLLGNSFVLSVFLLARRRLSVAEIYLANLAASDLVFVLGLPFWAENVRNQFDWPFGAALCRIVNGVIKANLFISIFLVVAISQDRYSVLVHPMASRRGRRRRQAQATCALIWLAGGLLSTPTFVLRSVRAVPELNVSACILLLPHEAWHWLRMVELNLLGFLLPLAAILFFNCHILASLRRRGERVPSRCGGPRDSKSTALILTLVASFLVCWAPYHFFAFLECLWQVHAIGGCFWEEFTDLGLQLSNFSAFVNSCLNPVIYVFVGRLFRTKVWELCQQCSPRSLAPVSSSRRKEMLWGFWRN

B1 bradykinin receptor [4] = biological target: T3, B1 bradykinin receptor (Rattus norvegicus, UniProt P97583); assay: Antagonist activity at rat bradykinin B1 receptor; assay type: functional
T3 sequence (P97583 whole entry): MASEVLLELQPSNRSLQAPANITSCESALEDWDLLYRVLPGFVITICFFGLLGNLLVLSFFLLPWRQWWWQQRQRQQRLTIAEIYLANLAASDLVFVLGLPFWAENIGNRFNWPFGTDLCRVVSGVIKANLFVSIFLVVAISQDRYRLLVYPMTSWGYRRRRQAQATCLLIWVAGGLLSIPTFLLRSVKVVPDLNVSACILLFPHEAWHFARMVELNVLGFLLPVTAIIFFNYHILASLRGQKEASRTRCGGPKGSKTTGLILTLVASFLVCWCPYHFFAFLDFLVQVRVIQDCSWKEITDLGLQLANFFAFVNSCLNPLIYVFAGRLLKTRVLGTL

[5] = Half life in Sprague-Dawley rat at 1 mg/kg, iv; assay type: ADME, organism-based; design: dose 1 mg/kg, route intravenous; conditions: in vivo
Summary of the method: (§1)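 Male Sprague-Dawley rats (225-280 g) with femoral and jugular vein cannulae were fasted overnight. They received an i.v. bolus of 1 mg/kg in 100% DMSO, prepared on the dosing day, n = 3. Blood was drawn via jugular cannula over 6 or 8 h into heparin. Plasma was acetonitrile-precipitated and measured by LC-MS/MS (positive MRM). Parameters were noncompartmental and reported with SEM.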

[6] = Clearance in Sprague-Dawley rat at 1 mg/kg, iv; assay type: ADME, organism-based; design: dose 1 mg/kg, route intravenous; conditions: in vivo; summary of the method: as §1
[7] = Volume of distribution at steady state in Sprague-Dawley rat at 1 mg/kg, iv; assay type: ADME, organism-based; design: dose 1 mg/kg, route intravenous; conditions: in vivo, read-out: Vss; summary of the method: as §1
[8] = Oral bioavailability in Sprague-Dawley rat at 10 mg/kg, po; assay type: ADME, organism-based; conditions: in vivo
Summary of the method: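 Male Sprague-Dawley rats (225-280 g), cannulated and fasted overnight, were dosed by oral gavage at 10 mg/kg in 1% Tween 80, 2% HPMC, prepared 24-48 h before dosing, n = 3. Jugular blood was sampled over 6 or 8 h. Plasma was analysed by LC-MS/MS and parameters derived noncompartmentally.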

[9] = Metabolic stability in human liver microsomes; assay type: ADME, Microsome; conditions: read-out: Stability
[10] = Metabolic stability in rat liver microsomes; assay type: ADME, Microsome; conditions: read-out: Stability

SMILES	Ki (B1 bradykinin receptor [1])	IC50 (B1 bradykinin receptor [2])	other results
COCCNCc1ccc2c(c1)OCC[C@H]2NC(=O)C[C@@H](NS(=O)(=O)c1ccc(Cl)c(Cl)c1)c1ccc(F)cc1	6.7 nM (antagonist)	9.4 nM (antagonist)	–
CCNCc1ccc2c(c1)OCC[C@H]2NC(=O)C[C@@H](NS(=O)(=O)c1ccc2ccccc2c1)c1ccccc1	8.9 nM (antagonist)	60.2 nM (antagonist)	–
CC(C)(C)NCc1ccc2c(c1)OCC[C@H]2NC(=O)C[C@@H](NS(=O)(=O)c1ccc(Cl)c(Cl)c1)c1ccc(F)cc1	5 nM (antagonist)	9.6 nM (antagonist)	–
CC(C)(C)NCc1ccc2c(c1)OCC[C@H]2NC(=O)C[C@@H](NS(=O)(=O)c1ccc(Cl)cc1)c1ccccc1	132 nM (antagonist)	580 nM (antagonist)	–
CC(C)CNCc1ccc2c(c1)OCC[C@H]2NC(=O)C[C@@H](NS(=O)(=O)c1ccc2ccccc2c1)c1ccccc1	5 nM (antagonist)	10.5 nM (antagonist)	–
CC(C)(C)NCc1ccc2c(c1)OCC[C@H]2NC(=O)C[C@@H](NS(=O)(=O)c1cccc(Cl)c1)c1ccccc1	27.7 nM (antagonist)	113 nM (antagonist)	–
CC(C)(C)NCc1ccc2c(c1)OCC[C@H]2NC(=O)C[C@@H](NS(=O)(=O)c1ccccc1C(F)(F)F)c1ccccc1	367 nM (antagonist)	2000 nM (antagonist)	–
CC(C)(C)NCc1ccc2c(c1)OCC[C@H]2NC(=O)C[C@@H](NS(=O)(=O)c1cccc(C(F)(F)F)c1)c1ccc(C#N)cc1	120 nM (antagonist)	566 nM (antagonist)	–
CC(C)(C)NCc1ccc2c(c1)OCC[C@H]2NC(=O)C[C@@H](NS(=O)(=O)c1ccc(Cl)cc1Cl)c1ccccc1	127 nM (antagonist)	255 nM (antagonist)	–
O=C(C[C@@H](NS(=O)(=O)c1cccc(C(F)(F)F)c1)c1ccc(F)cc1)N[C@@H]1CCOc2cc(CN3CCCC3)ccc21	5.5 nM (antagonist)	19.7 nM (antagonist)	IC50 (B1 bradykinin receptor [3]): 450 nM (antagonist); Ki (B1 bradykinin receptor [4]): 151 nM (antagonist); half-life [5]: 3.8 h; clearance [6]: 51.3 mL/min/kg; Vd [7]: 13.7 L/kg; bioavailability [8]: 41%; microsomal CLint [9]: 355 µL/min/mg; microsomal CLint [10]: 158 µL/min/mg
CC(C)NCc1ccc2c(c1)OCC[C@H]2NC(=O)C[C@@H](NS(=O)(=O)c1ccc2ccccc2c1)c1ccccc1	8.3 nM (antagonist)	45.9 nM (antagonist)	–
O=C(C[C@@H](NS(=O)(=O)c1ccc2ccccc2c1)c1ccccc1)N[C@@H]1CCOc2cc(CN3CCOCC3)ccc21	3.7 nM (antagonist)	10.9 nM (antagonist)	–
CC(C)NCc1ccc2c(c1)OCC[C@H]2NC(=O)C[C@@H](NS(=O)(=O)c1cccc(C(F)(F)F)c1)c1ccc(F)cc1	4.7 nM (antagonist)	20.1 nM (antagonist)	–
C[C@@H]1CCC[C@H](C)N1Cc1ccc2c(c1)OCC[C@H]2NC(=O)C[C@@H](NS(=O)(=O)c1ccc2ccccc2c1)c1ccccc1	13.4 nM (antagonist)	96.3 nM (antagonist)	–
CC(C)CNCc1ccc2c(c1)OCC[C@H]2NC(=O)C[C@@H](NS(=O)(=O)c1cccc(C(F)(F)F)c1)c1ccc(F)cc1	5.9 nM (antagonist)	14.8 nM (antagonist)	–
NCc1ccc2c(c1)OCC[C@H]2NC(=O)C[C@@H](NS(=O)(=O)c1ccc2ccccc2c1)c1ccccc1	308 nM (antagonist)	352 nM (antagonist)	–

SMILES	Ki (B1 bradykinin receptor [1])	IC50 (B1 bradykinin receptor [2])	other results
CC(C)(C)NCc1ccc2c(c1)OCC[C@H]2NC(=O)C[C@@H](NS(=O)(=O)c1cc(Cl)c(F)cc1F)c1ccccc1	20.6 nM (antagonist)	127 nM (antagonist)	–
CNCc1ccc2c(c1)OCC[C@H]2NC(=O)C[C@@H](NS(=O)(=O)c1ccc2ccccc2c1)c1ccccc1	138 nM (antagonist)	212 nM (antagonist)	–
O=C(C[C@@H](NS(=O)(=O)c1ccc2ccccc2c1)c1ccccc1)N[C@@H]1CCOc2cc(CN3CCCC3)ccc21	5.7 nM (antagonist)	14.8 nM (antagonist)	–
CC(C)(C)NCc1ccc2c(c1)OCC[C@H]2NC(=O)C[C@@H](NS(=O)(=O)c1ccc(F)c(Cl)c1)c1ccccc1	25.2 nM (antagonist)	203 nM (antagonist)	–
CN(C)Cc1ccc2c(c1)OCC[C@H]2NC(=O)C[C@@H](NS(=O)(=O)c1ccc2ccccc2c1)c1ccccc1	84.8 nM (antagonist)	167 nM (antagonist)	–
CC(C)(C)NCc1ccc2c(c1)OCC[C@H]2NC(=O)C[C@@H](NS(=O)(=O)c1cccc(C(F)(F)F)c1)c1ccccc1	17.9 nM (antagonist)	78.4 nM (antagonist)	–
CC(C)(C)NCc1ccc2c(c1)OCC[C@H]2NC(=O)C[C@@H](NS(=O)(=O)c1cccc(C(F)(F)F)c1)c1ccc(F)cc1	4.8 nM (antagonist)	9.9 nM (antagonist)	–
CC(C)(C)NCc1ccc2c(c1)OCC[C@H]2NC(=O)C[C@@H](NS(=O)(=O)c1ccc(C(C)(C)C)cc1)c1ccccc1	24.8 nM (antagonist)	60.9 nM (antagonist)	–
CC(C)(C)NCc1ccc2c(c1)OCC[C@H]2NC(=O)C[C@@H](NS(=O)(=O)c1ccccc1Cl)c1ccccc1	393 nM (antagonist)	2030 nM (antagonist)	–
O=C(C[C@@H](NS(=O)(=O)c1cccc(C(F)(F)F)c1)c1ccc(F)cc1)N[C@@H]1CCOc2cc(CNC3CCC3)ccc21	10 nM (antagonist)	46.2 nM (antagonist)	–
O=C(C[C@@H](NS(=O)(=O)c1ccc2ccccc2c1)c1ccccc1)N[C@@H]1CCOc2cc(CO)ccc21	> 50000 nM	> 4000 nM	–
Cc1c(Cl)cccc1S(=O)(=O)N[C@H](CC(=O)N[C@@H]1CCOc2cc(CNC(C)(C)C)ccc21)c1ccccc1	40.6 nM (antagonist)	207 nM (antagonist)	–
CC(C)(C)NCc1ccc2c(c1)OCC[C@H]2NC(=O)C[C@@H](NS(=O)(=O)c1ccc(Cl)c(Cl)c1)c1ccccc1	7.6 nM (antagonist)	24.3 nM (antagonist)	–
O=C(C[C@@H](NS(=O)(=O)c1ccc2ccccc2c1)c1ccccc1)N[C@@H]1CCOc2cc(CNC3CCCCC3)ccc21	21.8 nM (antagonist)	69.9 nM (antagonist)	–
CC(C)(C)NCc1ccc2c(c1)OCC[C@H]2NC(=O)C[C@@H](NS(=O)(=O)c1ccc2ccccc2c1)c1ccccc1	5.4 nM (antagonist)	17 nM (antagonist)	–
CC(C)(C)NCc1ccc2c(c1)OCC[C@H]2NC(=O)C[C@@H](NS(=O)(=O)c1ccc(C(F)(F)F)cc1)c1ccccc1	77.6 nM (antagonist)	330 nM (antagonist)	–
